Measurements gathered from unrelated publications.
Protocols differ between the studies behind these lines.

SMILES | tested on | assay | system | conditions | measurement | result
CCCCCCC#Cc1cncc(-c2nnc(SCc3ccc([N+](=O)[O-])o3)n2C2CC2)c1 | Mycobacterium tuberculosis | microbial growth | ERDMAN | – | IC90 | 0.13 µM
CCN1CCc2c(sc3[nH]c(=O)n(O)c(=O)c23)C1 | Human betaherpesvirus 5 | viral replication, inhibitor | – | 10 µM, 7 days | inhibition | -4.8%
COc1ccc2c3c1O[C@H]1C(=O)CC[C@@]4(O)[C@@H](C2)N(C)CC[C@]314 | – | thermal pain | rat | intraperitoneal | ED50 | 2.67 mg/kg
Cc1csc2c(=O)n(O)c(=O)[nH]c12 | Human betaherpesvirus 5 | viral replication, inhibitor | – | 10 µM, 7 days | inhibition | 33%
CCCCCCC#Cc1cncc(-c2nnc(SCc3ccc(Cl)cc3)n2C)c1 | Mycobacterium tuberculosis | microbial growth | – | – | IC50 | 0.85 µM
O=c1[nH]c2sc(-c3ccc(F)cc3)cc2c(=O)n1O | Human betaherpesvirus 5 | viral replication, inhibitor | – | 10 µM, 7 days | inhibition | -12%
CCCCCCC#Cc1cncc(-c2nnc(SCc3ccc(Cl)cc3)n2C2CC2)c1 | Mycobacterium tuberculosis | microbial growth | ERDMAN | – | IC90 | 7.5 µM
Cc1c(C(=O)O)sc2[nH]c(=O)n(O)c(=O)c12 | Human betaherpesvirus 5 | viral replication, inhibitor | – | 10 µM, 7 days | inhibition | 11%
CCOC(=O)C1=C(N)N(c2ccc(C(=O)OCC)cc2)C(O)=C(C#N)C12C(=O)Nc1ccccc12 (stereo not drawn) | HepG2 | cell growth or viability, MTT | – | 3.125 µM, 24 h | viability | 74.5%
O=C(NCc1ccc(F)cc1)c1nc(Cl)c2cccnc2c1O | Human betaherpesvirus 5 | viral replication, inhibitor | HFF | – | EC50 | 8.3 µM
CN1CC[C@]23c4c5ccc(O)c4O[C@H]2[C@@H](O)C=C[C@H]3[C@H]1C5 | – | thermal pain | rat | intraperitoneal | ED50 | 7.63 mg/kg
Nc1ncnc2c([C@@H]3N[C@H](CO)[C@@H](O)[C@H]3O)c[nH]c12 | human respiratory syncytial virus | viral replication, inhibitor | MA104 | 88.8 µM | inhibition | 94.2%
